# Source: ChEMBL document CHEMBL4346663, “N-Cinnamoylanthranilates as human TRPA1 modulators: Structure-activity relationships and channel binding sites” (Eur J Med Chem, 2019)
# Calls of active or inactive are those of the source. No cut-off for these calls is given here.
# Tests used:
# Assay type in all cases: cell-based
# [1] = tested on: Transient receptor potential cation channel subfamily A member 1 (Homo sapiens), O75762 [F909A]; experiment: Agonist activity at human TRPA1 Phe909Ala mutant expressed in HEK293 cells assessed as Ca2+ influx at 1 uM by fluorescence assay
# Sequence of Transient receptor potential cation channel subfamily A member 1 (Homo sapiens), O75762 [F909A] (O75762 whole entry F909A): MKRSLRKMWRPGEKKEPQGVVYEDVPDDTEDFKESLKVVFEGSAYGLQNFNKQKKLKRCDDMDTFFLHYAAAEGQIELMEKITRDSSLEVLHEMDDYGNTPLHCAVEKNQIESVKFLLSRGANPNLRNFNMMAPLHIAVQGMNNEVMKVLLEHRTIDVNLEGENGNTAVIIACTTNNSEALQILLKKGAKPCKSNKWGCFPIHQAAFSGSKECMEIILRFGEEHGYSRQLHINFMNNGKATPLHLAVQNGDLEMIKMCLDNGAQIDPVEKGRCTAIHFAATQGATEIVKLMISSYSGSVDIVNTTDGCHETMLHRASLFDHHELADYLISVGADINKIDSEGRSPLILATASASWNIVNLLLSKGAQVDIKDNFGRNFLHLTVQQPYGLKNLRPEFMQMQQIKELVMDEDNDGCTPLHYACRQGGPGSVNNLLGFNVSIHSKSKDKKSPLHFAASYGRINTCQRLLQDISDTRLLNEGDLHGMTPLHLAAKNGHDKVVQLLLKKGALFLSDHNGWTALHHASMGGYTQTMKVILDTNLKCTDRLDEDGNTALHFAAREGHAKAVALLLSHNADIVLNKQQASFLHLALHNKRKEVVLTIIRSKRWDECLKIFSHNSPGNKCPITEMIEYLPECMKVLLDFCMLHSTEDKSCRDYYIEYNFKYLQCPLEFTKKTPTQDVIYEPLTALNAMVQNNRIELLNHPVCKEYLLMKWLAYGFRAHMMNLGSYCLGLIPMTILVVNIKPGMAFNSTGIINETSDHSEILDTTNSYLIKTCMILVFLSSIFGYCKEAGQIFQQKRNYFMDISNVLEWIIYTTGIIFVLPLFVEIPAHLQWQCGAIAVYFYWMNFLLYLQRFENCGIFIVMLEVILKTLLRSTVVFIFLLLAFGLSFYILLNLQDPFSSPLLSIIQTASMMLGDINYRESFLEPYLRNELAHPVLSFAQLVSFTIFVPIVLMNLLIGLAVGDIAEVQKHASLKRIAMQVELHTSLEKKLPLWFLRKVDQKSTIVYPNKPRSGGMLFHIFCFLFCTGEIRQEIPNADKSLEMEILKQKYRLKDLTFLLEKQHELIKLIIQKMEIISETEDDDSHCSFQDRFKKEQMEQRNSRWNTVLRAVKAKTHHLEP
# Summary of the method: (§1)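 HEK293 cells stably expressing hTRPA1 point mutants (C621A, F909A or F944A), single-cell cloned under G418 selection. Cells plated on poly-D-lysine for 48 h, loaded with Fluo-4AM 2 µM for 45 min at room temperature. FlexStation read (ex 485/em 538 nm): 20 s baseline, compound added, calcimycin added at 180 s. Response expressed as % calcimycin from ΔRFU, vehicle-subtracted, and compared with wild-type hTRPA1 cells.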
# [2] = target: T1, Transient receptor potential cation channel subfamily A member 1 (Homo sapiens, UniProt O75762); experiment: Agonist activity at human TRPA1 expressed in HEK293 cells assessed as increase in calcium influx by FLIPR analysis
# T1 sequence (O75762 whole entry): as the sequence (O75762 whole entry F909A) above, with A909F counted along it
# Summary of the method: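 Stably transfected hTRPA1-HEK293 cells plated on poly-D-lysine at 12500 cells per well, grown 48 h, loaded with 2 µM Fluo-4AM for 45 min in the dark at room temperature. Assayed in isotonic HEPES buffer (pH 7.4) on a plate reader, ex 485/em 538 nm. Compound added at 20 s, calcimycin at 180 s. ΔRFU taken as % calcimycin after DMSO subtraction. Three independent experiments.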
# [3] = tested on: Transient receptor potential cation channel subfamily A member 1 (Homo sapiens), O75762 [C621A]; experiment: Agonist activity at human TRPA1 […] mutant expressed in HEK293 cells assessed as Ca2+ influx at 1 uM by fluorescence assay
# Sequence of Transient receptor potential cation channel subfamily A member 1 (Homo sapiens), O75762 [C621A] (O75762 whole entry C621A): as the sequence (O75762 whole entry F909A) above, with C621A, A909F counted along it
# [4] = target: T1, Transient receptor potential cation channel subfamily A member 1; experiment: Agonist activity at human TRPA1 expressed in HEK293 cells assessed as increase in calcium influx by Fluo-4-AM dye based fluorescence assay; conditions: read-out: EC50
# Summary of the method: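 Stably transfected hTRPA1- or hTRPM8-HEK293 cells on poly-D-lysine plates for 48 h, loaded with Fluo-4AM (2 µM, 45 min, dark, room temperature), in isotonic HEPES buffer pH 7.4. FlexStation 240 s run: 20 s baseline, compound added, calcimycin added at 180 s. ΔRFU expressed as % calcimycin, DMSO-subtracted. Screening N = 3. Dose-response curves fitted for logEC50 (N = 3 in duplicate or triplicate).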
# [5] = tested on: Transient receptor potential cation channel subfamily A member 1 (Homo sapiens), O75762 [F909A]; experiment: Agonist activity at human TRPA1 Phe909Ala mutant expressed in HEK293 cells assessed as Ca2+ influx […] fluorescence assay; summary of the method: as §1
# [6] = tested on: Transient receptor potential cation channel subfamily A member 1 (Homo sapiens), O75762 [F944A]; experiment: Agonist activity at human TRPA1 Phe944Ala mutant expressed in HEK293 cells assessed as Ca2+ influx […] by fluorescence assay; summary of the method: as §1
# Sequence of Transient receptor potential cation channel subfamily A member 1 (Homo sapiens), O75762 [F944A] (O75762 whole entry F944A): as the sequence (O75762 whole entry F909A) above, with A909F, F944A counted along it
# [7] = tested on: Transient receptor potential cation channel subfamily A member 1 (Homo sapiens), O75762 [C621A]; experiment: Agonist activity at human TRPA1 […] mutant expressed in HEK293 cells assessed as Ca2+ influx […] by fluorescence assay; summary of the method: as §1
# [8] = target: T1, Transient receptor potential cation channel subfamily A member 1; experiment: Agonist activity at human TRPA1 expressed in CHO cells assessed as increase in calcium influx by Fluo-4-AM dye based fluorescence assay
# [9] = target: Transient receptor potential cation channel subfamily A member 1 (Mus musculus, UniProt Q8BLA8); experiment: Agonist activity at mouse TRPA1 expressed in CHO cells assessed as increase in calcium influx by Fluo-3 based FLIPR analysis
# Sequence of Transient receptor potential cation channel subfamily A member 1 (Mus musculus, UniProt Q8BLA8) (Q8BLA8 whole entry): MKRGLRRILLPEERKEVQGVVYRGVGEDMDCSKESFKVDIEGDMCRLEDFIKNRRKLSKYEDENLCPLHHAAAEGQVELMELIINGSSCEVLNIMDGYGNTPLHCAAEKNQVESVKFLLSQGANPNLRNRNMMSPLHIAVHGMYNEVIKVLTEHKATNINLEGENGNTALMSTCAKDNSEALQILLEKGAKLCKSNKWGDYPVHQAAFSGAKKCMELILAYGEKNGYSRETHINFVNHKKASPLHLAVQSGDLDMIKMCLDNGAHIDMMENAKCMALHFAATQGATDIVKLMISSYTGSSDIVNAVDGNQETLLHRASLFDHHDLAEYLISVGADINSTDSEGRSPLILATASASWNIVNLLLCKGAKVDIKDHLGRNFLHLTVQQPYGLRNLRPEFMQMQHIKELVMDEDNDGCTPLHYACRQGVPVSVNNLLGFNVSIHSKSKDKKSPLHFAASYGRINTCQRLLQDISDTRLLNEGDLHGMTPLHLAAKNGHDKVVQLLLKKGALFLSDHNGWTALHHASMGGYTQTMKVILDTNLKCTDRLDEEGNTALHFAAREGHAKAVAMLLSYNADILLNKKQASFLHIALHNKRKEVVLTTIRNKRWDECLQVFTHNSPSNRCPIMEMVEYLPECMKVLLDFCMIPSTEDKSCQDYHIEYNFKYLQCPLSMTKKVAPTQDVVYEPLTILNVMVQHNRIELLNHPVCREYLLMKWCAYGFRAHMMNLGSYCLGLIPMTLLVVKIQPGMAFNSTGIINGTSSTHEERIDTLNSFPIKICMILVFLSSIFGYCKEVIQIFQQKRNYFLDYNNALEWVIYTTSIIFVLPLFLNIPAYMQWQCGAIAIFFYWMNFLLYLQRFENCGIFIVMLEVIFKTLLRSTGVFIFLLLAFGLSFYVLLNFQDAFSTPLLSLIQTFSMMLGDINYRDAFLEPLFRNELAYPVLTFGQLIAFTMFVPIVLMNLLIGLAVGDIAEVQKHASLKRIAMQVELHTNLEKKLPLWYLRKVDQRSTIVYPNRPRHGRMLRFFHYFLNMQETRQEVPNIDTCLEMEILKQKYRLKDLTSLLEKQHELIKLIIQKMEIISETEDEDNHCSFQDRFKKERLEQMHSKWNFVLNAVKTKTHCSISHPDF
# [10] = tested on: Transient receptor potential cation channel subfamily A member 1 (Homo sapiens), O75762 [F909A]; experiment: Agonist activity at human TRPA1 Phe909Ala mutant expressed in HEK293 cells assessed as Ca2+ influx at 30 uM by fluorescence assay; summary of the method: as §1
# [11] = tested on: Transient receptor potential cation channel subfamily A member 1 (Homo sapiens), O75762 [F944A]; experiment: Agonist activity at human TRPA1 Phe944Ala mutant expressed in HEK293 cells assessed as Ca2+ influx at 100 uM by fluorescence assay
# Summary of the method: (§2)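 HEK293 cells stably expressing hTRPA1 point mutants, made by FuGENE 6 transfection, G418 (0.5 mg ml-1) selection and single-cell cloning, grown in DMEM with 25 mM HEPES, 10% FBS and geneticin. Ca2+ influx was read by Fluo dye fluorescence at room temperature, with calcimycin added at the end. Response was ΔRFU as % of calcimycin, with the DMSO vehicle subtracted.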
# [12] = target: T1, Transient receptor potential cation channel subfamily A member 1; experiment: Agonist activity at human TRPA1 expressed in HEK293 assessed as increase in calcium influx by […]
# [13] = tested on: Transient receptor potential cation channel subfamily A member 1 (Homo sapiens), O75762 [F909A]; experiment: Agonist activity at human TRPA1 Phe909Ala mutant expressed in HEK293 cells assessed as Ca2+ influx at 100 uM by fluorescence assay; summary of the method: as §2
# [14] = target: T1, Transient receptor potential cation channel subfamily A member 1; experiment: Agonist activity at human TRPA1 expressed in HEK293 cells assessed as increase in calcium influx by Calcium-5 dye based fluorescence assay
# [15] = tested on: Transient receptor potential cation channel subfamily A member 1 (Homo sapiens), O75762 [F944A]; experiment: Agonist activity at human TRPA1 Phe944Ala mutant expressed in HEK293 cells assessed as Ca2+ influx at 30 uM by fluorescence assay; summary of the method: as §1
# [16] = target: T1, Transient receptor potential cation channel subfamily A member 1; experiment: Agonist activity at human TRPA1 expressed in HEK293 cells assessed as increase in calcium influx by Fluo-3/acetoxymethyl ester dye based FLIPR analysis
structure (smiles),measurement,setting,value
O=C(O)c1cc([N+](=O)[O-])ccc1NCCCc1ccccc1 [5-NITRO-2-PHENYLPROPYLAMINOBENZOIC ACID [NPPB]],Activity,[1],Active
same,EC50,[2],0.32 µM
same,Activity,[3],inactive
same,EC50,[4],0.6 µM
CCCN(CCC)S(=O)(=O)c1ccc(C(=O)O)cc1 [PROBENECID],Activity,[5],Active
same,Activity,[6],inactive
same,Activity,[7],inactive
same,EC50,[8],4200 µM
O=C/C=C/c1ccccc1,EC50,[9],61 µM
same,EC50,[4],9 µM
same,Activity,[10],Active
C=CCc1ccc(O)c(OC)c1 [EUGENOL],Activity,[11],inactive
same,EC50,[12],261 µM
same,EC50,[4],168 µM
same,Activity,[13],Active
CC(Cc1ccc(O)c(O)c1)C(C)Cc1ccc(O)c(O)c1 (stereo not drawn) [NORDIHYDROGUAIARETIC ACID],EC50,[14],4.9 µM
same,Activity,[15],inactive
same,EC50,[4],35 µM
same,Activity,[10],Active
CC(C)=CCC/C(C)=C/CC/C(C)=C/CSc1ccccc1C(=O)O [SALIRASIB],Activity,[1],Active
same,Activity,[3],inactive
same,EC50,[4],0.8 µM
same,EC50,[16],7 µM
